Source: ChEMBL document CHEMBL4270633, “Discovery of novel vinyl sulfone derivatives as anti-tumor agents with microtubule polymerization inhibitory and vascular disrupting activities” (Eur J Med Chem, 2018)
The source made the active and inactive calls. The calls are words filed in the database; no cut-off is given here.

Legend:
K562 [1] = test: Antiproliferative activity against human K562 cells at 1 uM after 72 hrs by MTT assay; format: functional, cell-based
K562 [2] = test: Antiproliferative activity against human K562 cells at 0.1 uM after 72 hrs by MTT assay relative to control; format: functional
[3] = Inhibition of porcine brain tubulin polymerization after 30 mins by spectrophotometric method; parameters: species or system Sus scrofa
Outline: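 Purified tubulin (2 mg/mL) in PEM buffer (80 mM PIPES pH 6.9, 0.5 mM EGTA, 2 mM MgCl2, 15% glycerol), preincubated on ice with compound or DMSO vehicle, then GTP added. Absorbance at 340 nm followed at 37 °C for 30 min. IC50 derived from area under the polymerization curve.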

K562 [4] = test: Antiproliferative activity against human K562 cells after 72 hrs by MTT assay; format: functional, cell-based; conditions: K562, 72 h
Outline: (§1)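 Cells seeded and held 24 h at 37 °C, 5% CO2, then exposed to a concentration series in medium with 0.1% DMSO for 72 h. MTT (5 mg/mL in PBS) added for 4 h and OD read at 490 nm. IC50 taken from dose-response curves; mean ± SD of at least three independent experiments.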

A549 = test: Antiproliferative activity against human A549 cells after 72 hrs by MTT assay; format: functional, cell-based; conditions: A549, 72 h; outline: as §1
HepG2 = test: Antiproliferative activity against human HepG2 cells after 72 hrs by MTT assay; format: functional, cell-based; conditions: HepG2, 72 h; outline: as §1

SMILES | Activity (K562 [1]) | Activity (K562 [2]) | IC50 [3] [nM] | IC50 (K562 [4]) [nM] | IC50 (A549) [nM] | IC50 (HepG2) [nM]
COc1cc(S(=O)(=O)/C=C/c2ccc(N(C)C)cc2)cc(OC)c1OC | Active | Active | – | – | – | –
COc1cc(S(=O)(=O)/C=C/c2ccccc2)cc(OC)c1OC | Active | Active | – | – | – | –
COc1ccc(/C=C/S(=O)(=O)c2cc(OC)c(OC)c(OC)c2)cc1O | Active | 35.3% | 8230 | 219 | 2280 | 267
COc1ccc(/C=C(\Cl)[S+]([O-])c2cc(OC)c(OC)c(OC)c2)cc1O (configuration not stated) | – | – | 3830 | 183 | 1200 | 243
COc1ccc(/C=C/[S+]([O-])c2cc(OC)c(OC)c(OC)c2)cc1N (configuration not stated) | – | – | – | 746 | 2350 | 753
COc1cc(S(=O)(=O)/C=C/c2ccc(O)cc2)cc(OC)c1OC | Active | Active | – | – | – | –
COc1ccc(/C=C/C(=O)c2cc(OC)c(OC)c(OC)c2)cc1O | – | – | 3690 | 60 | 387 | 102
COc1cc(S(=O)(=O)/C=C/c2ccc([N+](=O)[O-])cc2)cc(OC)c1OC | Active | Active | – | – | – | –
COc1ccc(/C=C/S(=O)(=O)c2cc(OC)c(OC)c(OC)c2)cc1 | Active | Active | – | – | – | –
COc1ccc(/C=C/[S+]([O-])c2cc(OC)c(OC)c(OC)c2)cc1O (configuration not stated) | – | – | 7180 | 258 | 1460 | 307
COc1ccc(/C=C(\F)S(=O)(=O)c2cc(OC)c(OC)c(OC)c2)cc1O | – | – | – | 473 | 1310 | 591
CO/C(=C\c1ccc(OC)c(O)c1)S(=O)(=O)c1cc(OC)c(OC)c(OC)c1 | – | – | – | 190 | 2880 | 599
